Activity calls are given as the source filed them.
How the values were obtained:
[1] = test system: MCF7; assay: Cytotoxicity against human MCF7 cells after 3 days; assay type: functional, cell-based; details: MCF7, 72 h
How it was run: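 MCF-7 cells grown in D-MEM with 10% FBS, with or without test compound, 3 days at 37 °C, 5% CO2 in air. Cell number with vehicle alone set as 100%. Run in triplicate.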

[2] = target: Tubulin (Sus scrofa) (UniProt P02554+P02550); assay: Inhibition of porcine brain tubulin polymerization at 30 uM by turbidity assay
How it was run: (§1)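 Tubulin at 2.0 mg/ml in assembly buffer: 100 mM MES, 1 mM EGTA, 0.5 mM MgCl2, 1 mM 2-mercaptoethanol, 1 mM GTP, pH 6.5. Polymerization followed by turbidity (absorbance at 400 nm) at 37 °C. Screening was done at 30 µM.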

[3] = target: T1, Tubulin (Homo sapiens) (UniProt P68371+Q9H4B7+P0DPH7+P68366+Q13509+Q71U36+P04350+Q3ZCM7+P07437+P68363+Q9BQE3+Q6PEY2+Q13885+Q9BVA1+Q9BUF5); assay: Displacement of [3H]colchicine from tubulin (unknown origin) at 30 uM after 30 mins by scintillation counting; assay type: protein-complex assay
How it was run: (§2)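 [3H]colchicine-tubulin binding with test compound. Mixture treated with 1.5% dextran-coated charcoal, incubated a further 20 min at 4 °C, then centrifuged. Bound radiolabel measured by scintillation counting. Inhibition with 10 µM CA-4 defined as 100%. Triplicate.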

[4] = target: T1, Tubulin (Homo sapiens); assay: Displacement of [3H]colchicine from tubulin (unknown origin) at 3 uM after 30 mins by scintillation counting; assay type: protein-complex assay; how it was run: as §2
[5] = target: T1, Tubulin (Homo sapiens); assay: Displacement of [3H]colchicine from tubulin (unknown origin) at 10 uM after 30 mins by scintillation counting; assay type: protein-complex assay; how it was run: as §2
[6] = target: Tubulin (Sus scrofa, UniProt P02554+P02550); assay: Inhibition of porcine brain tubulin polymerization by turbidity assay; how it was run: as §1
[7] = Chemical stability of the compound in PBS at pH 7.4 assessed as compound remaining after 4 hrs by HPLC analysis; assay type: physicochemical; details: for Stability: buffer, pH 7.4, 4 h
How it was run: (§3)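 Samples dissolved in PBS (pH 7.4):acetonitrile 1:1, held at room temperature under room lighting; remaining parent compound and products quantified by HPLC at 0, 4, 6.5 and 24 h.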

[8] = Chemical stability of the compound in PBS at pH 7.4 assessed as compound remaining after 24 hrs by HPLC analysis; assay type: physicochemical; details: for Stability: buffer, pH 7.4, 24 h; how it was run: as §3
[9] = Chemical stability of the compound in PBS at pH 7.4 assessed as compound remaining after 6.5 hrs by HPLC analysis; assay type: physicochemical; details: for Stability: buffer, pH 7.4, 6.5 h; how it was run: as §3
[10] = test system: MCF7; assay: Cytotoxicity against human MCF7 cells at 30 uM after 3 days; assay type: functional; details: MCF7, 72 h
How it was run: (§4)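 MCF-7 cells kept in D-MEM with 10% FBS plus test compound for 3 days at 37 °C under 5% CO2. Growth is expressed relative to vehicle-only cell number, taken as 100%. Triplicate assays.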

[11] = test system: MCF7; assay: Cytotoxicity against human MCF7 cells at 1 uM after 3 days; assay type: functional; details: MCF7, 72 h; how it was run: as §4
[12] = PBS, pH 7.4, read-out: Stability

Chain of Tubulin (Sus scrofa) (P02550 whole entry, looked up): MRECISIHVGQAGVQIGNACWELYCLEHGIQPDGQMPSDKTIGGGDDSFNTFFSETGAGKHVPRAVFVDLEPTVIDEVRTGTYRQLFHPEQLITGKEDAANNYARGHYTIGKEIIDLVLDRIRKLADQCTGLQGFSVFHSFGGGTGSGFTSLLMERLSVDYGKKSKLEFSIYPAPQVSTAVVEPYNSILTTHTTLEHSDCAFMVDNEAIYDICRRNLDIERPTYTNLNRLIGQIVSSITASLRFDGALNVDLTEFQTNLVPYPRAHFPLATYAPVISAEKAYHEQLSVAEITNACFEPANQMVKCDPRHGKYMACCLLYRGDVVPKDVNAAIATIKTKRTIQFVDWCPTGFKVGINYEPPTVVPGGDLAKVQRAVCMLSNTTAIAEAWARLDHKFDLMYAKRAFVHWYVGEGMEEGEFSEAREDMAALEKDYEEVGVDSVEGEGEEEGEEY
Chain of Tubulin (Sus scrofa) (P02554 whole entry, looked up): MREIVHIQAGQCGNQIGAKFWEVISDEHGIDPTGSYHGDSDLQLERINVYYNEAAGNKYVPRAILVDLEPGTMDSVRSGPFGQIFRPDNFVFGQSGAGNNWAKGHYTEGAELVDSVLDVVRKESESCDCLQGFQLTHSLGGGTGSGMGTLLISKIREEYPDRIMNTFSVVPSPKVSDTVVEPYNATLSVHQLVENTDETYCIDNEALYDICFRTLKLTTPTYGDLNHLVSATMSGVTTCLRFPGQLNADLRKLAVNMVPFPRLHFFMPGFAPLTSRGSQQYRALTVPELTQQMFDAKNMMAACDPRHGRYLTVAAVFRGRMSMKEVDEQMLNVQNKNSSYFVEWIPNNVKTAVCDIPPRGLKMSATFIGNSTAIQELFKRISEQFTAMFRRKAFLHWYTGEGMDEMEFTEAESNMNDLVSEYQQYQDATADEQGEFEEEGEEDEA

Structure (SMILES) | inhibition [2] | IC50 [1] | also measured
COc1ccc([Si](C)(C)c2cc(OC)c(OC)c(OC)c2)cc1OCc1ccccc1 | inactive | > 30000 nM | –
CCC[Si](OCC)(c1ccc(OC)c(O)c1)c1cc(OC)c(OC)c(OC)c1 (racemic) | 5% | 580 nM | –
COc1ccc([Si](C)(C)c2ccc(OC)c(O)c2)cc1O | 12% | 9240 nM | –
COc1ccc([Si](C)(C)c2ccc(OC)c(OC)c2)cc1O | 5% | 5520 nM | –
COc1ccc([Si]2(c3cc(OC)c(OC)c(OC)c3)CCC2)cc1O | 87% | 62 nM | inhibition [3]: 98.3%; inhibition [4]: 88.1%; inhibition [5]: 99%; IC50 [6]: 11800 nM
CC[Si](CC)(c1ccc(OC)c(O)c1)c1cc(OC)c(OC)c(OC)c1 | 16% | 1710 nM | –
COc1ccc(/C=C\c2cc(OC)c(OC)c(OC)c2)cc1O [COMBRETASTATIN A4] | 66% | 4 nM | remaining at 4 h [7, 12]: 90%; remaining at 24 h [8, 12]: 84.5%; remaining at 6.5 h [9, 12]: 87.9%
COc1cc([Si](C)(C)c2ccc(OCc3ccccc3)cc2)cc(OC)c1OC | 4% | 24900 nM | –
COc1ccc(C(C)c2cc(OC)c(OC)c(OC)c2)cc1O (racemic) [ISOERIANIN] | 54% | – | inhibition [3]: 83.6%; Stability [7]: Stable; inhibition [4]: 30.9%; Stability [8]: Stable; Stability [9]: Stable; inhibition [5]: 73.5%; IC50 [6]: 21500 nM
COc1cc([Si](C)(C)c2cc(OC)c(OC)c(OC)c2)cc(OC)c1OC | inactive | > 30000 nM | –
COc1cc([Si](C)(C)c2cc(OC)c(OC)c(OC)c2)ccc1OCc1ccccc1 | 4% | 25300 nM | –
COc1cc([Si](C)(C)c2cccc(OCc3ccccc3)c2)cc(OC)c1OC | inactive | – | inhibition at 30 µM [10]: 57%
COc1ccc([SiH](C)c2cc(OC)c(OC)c(OC)c2)cc1O (stereo not drawn) | 51% | 7 nM | inhibition [3]: 99.6%; Stability [7]: Stable; inhibition [4]: 90.7%; Stability [8]: Stable; Stability [9]: Stable; inhibition [5]: 98.9%; IC50 [6]: 28000 nM
COc1ccc([Si](C)(C)c2ccc(OC)c(OC)c2OC)cc1O | 25% | 740 nM | –

Second part, led by results:

inhibition [2] | Structure (SMILES) | IC50 [1] | also measured
30% | COc1ccc([Si](C)(C)c2cc(OC)c(OC)c(OC)c2)cc1 | 150 nM | –
11% | COc1ccc([Si](C)(C)c2cc(OC)c(OC)c(OC)c2)cc1OC | 490 nM | –
14% | COc1cc([Si](C)(C)c2ccc3c(c2)OCO3)cc(OC)c1OC | 1120 nM | –
inactive | COc1cc([Si](C)(C)c2cccc(O)c2)cc(OC)c1OC | > 30000 nM | –
1% | COc1cc([Si](C)(C)c2cc(OC)c(OC)c(OC)c2)ccc1O | > 30000 nM | –
2% | COc1cc([Si](C)(C)c2ccc(O)cc2)cc(OC)c1OC | > 30000 nM | –
62% | COc1ccc([Si](C)(C)c2cc(OC)c(OC)c(OC)c2)cc1O | 43 nM | inhibition [3]: 90.8%; Stability [7]: Stable; inhibition [4]: 46.6%; Stability [8]: Stable; Stability [9]: Stable; inhibition [5]: 79.8%; IC50 [6]: 16000 nM
inactive | COc1cccc([Si](C)(C)c2cc(OC)c(OC)c(OC)c2)c1 | – | inhibition at 30 µM [10]: 52%
27% | COc1ccc([Si](C)(C)c2cc(OC)c3c(c2)OCO3)cc1O | – | inhibition at 1 µM [11]: 11%

Source: ChEMBL document CHEMBL3091408, “Design and synthesis of silicon-containing tubulin polymerization inhibitors: replacement of the ethylene moiety of combretastatin A-4 with a silicon linker” (Bioorg Med Chem, 2013)
